Reference: ChEMBL document CHEMBL4308831, “Developing a Biased Unmatched Bivalent Ligand (BUmBL) Design Strategy to Target the GPCR Homodimer Allosteric Signaling (cAMP over β-Arrestin 2 Recruitment) Within the Melanocortin Receptors” (J Med Chem, 2018)
The source made the active and inactive calls. The rule behind the calls is not given here. Non-standard residues stand in square brackets, D forms with d. Residues, ends and D or L forms follow the SMILES beside them. d2Nal = N[C@H](Cc1ccc2ccccc2c1)C(=O)O

What was measured:
Melanocortin receptor 4 [1] = biological target: T1, Melanocortin receptor 4 (Homo sapiens, UniProt P32245); experiment: Selectivity ratio of EC50 for agonist activity at human FLAG-tagged MC4R expressed in HTLA cells assessed as induction of beta-arrestin recruitment to EC50 for agonist activity at human FLAG-tagged MC4R expressed in HEK293 cells assessed as induction of intracellular cAMP accumulation; format: functional, cell-based
T1 sequence (P32245 whole entry): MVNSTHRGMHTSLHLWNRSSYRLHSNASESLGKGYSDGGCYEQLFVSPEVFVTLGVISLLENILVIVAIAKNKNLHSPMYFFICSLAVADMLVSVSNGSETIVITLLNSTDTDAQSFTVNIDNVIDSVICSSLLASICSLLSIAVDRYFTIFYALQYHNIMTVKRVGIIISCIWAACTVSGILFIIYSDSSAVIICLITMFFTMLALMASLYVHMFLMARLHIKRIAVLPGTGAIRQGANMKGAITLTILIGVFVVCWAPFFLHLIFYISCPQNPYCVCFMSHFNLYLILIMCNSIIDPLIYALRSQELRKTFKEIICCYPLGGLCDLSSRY

Melanocortin receptor 4 [2] = biological target: T1, Melanocortin receptor 4; experiment: Agonist activity at human FLAG-tagged MC4R expressed in HTLA cells assessed as induction of beta-arrestin recruitment at 10 uM after 18 hrs by Presto-tango assay relative to NDP-MSH; format: cell-based
How it was run: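 HTLA cells (HEK293 with tTA-luciferase reporter and β-arrestin2-TEV) transiently transfected by calcium phosphate with hMC4R PRESTO-Tango construct (4 µg/plate), held 15–24 h at 35 °C and 3% CO2, then plated at 20,000 cells/well in 1% dialyzed FBS. Ligands 10^-12 to 10^-5 M in HEPES/HBSS pH 7.4, 18 h at 37 °C; Bright-Glo luminescence. Duplicates, ≥3 experiments.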

[3] = biological target: Melanocortin receptor 4 (Mus musculus) (UniProt P56450); experiment: Decrease in protein-protein interaction of mouse Nano-Luc-tagged MC4R/mouse Halo-tagged MC4R homodimer expressed in HEK293 cells up to 10 mins by BRET assay; format: cell-based
Melanocortin receptor 4 (Mus musculus), sequence (P56450 whole entry): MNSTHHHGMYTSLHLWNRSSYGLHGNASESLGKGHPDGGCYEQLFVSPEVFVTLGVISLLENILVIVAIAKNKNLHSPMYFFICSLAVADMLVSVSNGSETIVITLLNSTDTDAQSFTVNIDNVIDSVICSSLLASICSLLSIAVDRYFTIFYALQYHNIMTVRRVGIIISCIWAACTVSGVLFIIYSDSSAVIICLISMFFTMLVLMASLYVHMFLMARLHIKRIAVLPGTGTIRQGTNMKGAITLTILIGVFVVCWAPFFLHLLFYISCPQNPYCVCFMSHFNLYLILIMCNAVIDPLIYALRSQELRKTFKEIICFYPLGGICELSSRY

[4] = biological target: Melanocortin receptor 4 (Mus musculus) (UniProt P56450); experiment: Agonist activity at mouse MC4R expressed in HEK293 cells assessed as induction of intracellular cAMP accumulation after 2 hrs by AlphaScreen assay; format: functional, cell-based
How it was run: (§1)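 Stable HEK293 lines (G418 selection) carrying the receptor in pcDNA3, detached with Versene and resuspended in HBSS stimulation buffer containing 0.5 mM IBMX, 5 mM HEPES, 0.1% BSA, pH 7.4, with anti-cAMP acceptor beads; 10,000 cells/well. Ligand 10^-13 to 10^-4 M final, 2 h at room temperature in the dark, then donor beads in lysis buffer for 2 h. Duplicates, ≥3 experiments; curves normalized and flipped relative to controls.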

Melanocortin receptor 4 [5] = biological target: T1, Melanocortin receptor 4; experiment: Agonist activity at human FLAG-tagged MC4R expressed in HEK293 cells assessed as induction of intracellular cAMP accumulation after 2 hrs by AlphaScreen assay; format: functional, cell-based
Melanocortin receptor 4 [6] = biological target: T1, Melanocortin receptor 4; experiment: Antagonist activity at human FLAG-tagged MC4R expressed in HEK293 cells assessed as reduction in NDP-MSH-induced intracellular cAMP accumulation after 2 hrs by AlphaScreen assay; format: functional, cell-based; details: read-out: pA2 (converted)
How it was run: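 Stable hMC4R-Flag HEK293 cells in IBMX-containing HBSS stimulation buffer with AlphaScreen cAMP beads, 10,000 cells/well, stimulated 2 h at room temperature. Antagonist ligands tested dose-dependently against NDP-MSH stimulation; pA2 from Schild regression. Duplicate points, at least three independent experiments.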

Melanocortin receptor 4 [7] = biological target: T1, Melanocortin receptor 4; experiment: Agonist activity at human FLAG-tagged MC4R expressed in HEK293 cells assessed as induction of intracellular cAMP accumulation at 10 uM after 2 hrs by AlphaScreen assay relative to NDP-MSH; format: functional, cell-based; how it was run: as §1
[8] = biological target: Melanocortin receptor 4 (Mus musculus) (UniProt P56450); experiment: Effect on protein-protein interaction of mouse Nano-Luc-tagged MC4R/mouse Halo-tagged MC4R homodimer expressed in HEK293 cells at 10^-9 to 10^-5 M up to 10 mins by BRET assay; format: cell-based

Row | SMILES | Ratio EC50 (Melanocortin receptor 4 [1]) | Activity (Melanocortin receptor 4 [2]) | Activity [4] | Kb (Melanocortin receptor 4 [6]) | Activity (Melanocortin receptor 4 [7]) | also measured
1 | CC(=O)N[C@@H](Cc1cnc[nH]1)C(=O)N[C@H](Cc1ccc2ccccc2c1)C(=O)N[C@@H](CCCNC(=N)N)C(=O)N[C@@H](Cc1c[nH]c2ccccc12)C(=O)N1CCC[C@H]1C(=O)NCC(=O)N1CCC[C@H]1C(=O)NCC(=O)N1CCC[C@H]1C(=O)NCC(=O)N1CCC[C@H]1C(=O)NCC(=O)N1CCC[C@H]1C(=O)NCC(=O)N1CCC[C@H]1C(=O)NCC(=O)N[C@@H](Cc1cnc[nH]1)C(=O)N[C@H](Cc1ccccc1)C(=O)N[C@@H](CCCNC(=N)N)C(=O)N[C@@H](Cc1c[nH]c2ccccc12)C(N)=O | 3000 | 55% | – | – | – | –
2 | CC(=O)N[C@@H](Cc1cnc[nH]1)C(=O)N[C@H](Cc1ccc2ccccc2c1)C(=O)N[C@@H](CCCNC(=N)N)C(=O)N[C@@H](Cc1c[nH]c2ccccc12)C(=O)NCCCOCCOCCOCCCNC(=O)COCC(=O)N[C@@H](Cc1cnc[nH]1)C(=O)N[C@H](Cc1ccccc1)C(=O)N[C@@H](CCCNC(=N)N)C(=O)N[C@@H](Cc1c[nH]c2ccccc12)C(N)=O | 3000 | 20% | – | – | – | –
3 | CC(=O)N[C@@H](Cc1cnc[nH]1)C(=O)N[C@H](Cc1ccccc1)C(=O)N[C@@H](CCCNC(=N)N)C(=O)N[C@@H](Cc1c[nH]c2ccccc12)C(=O)NCCCOCCOCCOCCCNC(=O)COCC(=O)N[C@@H](Cc1cnc[nH]1)C(=O)N[C@H](Cc1ccccc1)C(=O)N[C@@H](CCCNC(=N)N)C(=O)N[C@@H](Cc1c[nH]c2ccccc12)C(N)=O | – | – | Active | – | – | Activity [3]: Dose-dependent effect
4 | CC(=O)N[C@@H](Cc1cnc[nH]1)C(=O)N[C@H](Cc1ccc2ccccc2c1)C(=O)N[C@@H](CCCNC(=N)N)C(=O)N[C@@H](Cc1c[nH]c2ccccc12)C(=O)NCCCOCCOCCOCCCNC(=O)COCC(=O)NCCCOCCOCCOCCCNC(=O)COCC(=O)N[C@@H](Cc1cnc[nH]1)C(=O)N[C@H](Cc1ccccc1)C(=O)N[C@@H](CCCNC(=N)N)C(=O)N[C@@H](Cc1c[nH]c2ccccc12)C(N)=O | 3000 | 25% | – | – | – | EC50 (Melanocortin receptor 4 [5]): 0.0059 µM
5 | CC(=O)N[C@@H](Cc1cnc[nH]1)C(=O)N[C@H](Cc1ccc2ccccc2c1)C(=O)N[C@@H](CCCNC(=N)N)C(=O)N[C@@H](Cc1c[nH]c2ccccc12)C(=O)N1CCC[C@H]1C(=O)NCC(=O)N1CCC[C@H]1C(=O)NCC(=O)N1CCC[C@H]1C(=O)NCC(=O)N1CCC[C@H]1C(=O)NCC(=O)N1CCC[C@H]1C(=O)NCC(=O)N1CCC[C@H]1C(=O)NCC(N)=O (Ac-H[d2Nal]RWPGPGPGPGPGPG-NH2) | – | 30% | – | 0.0525 µM | 55% | –
6 | CC(=O)N[C@@H](Cc1cnc[nH]1)C(=O)N[C@H](Cc1ccc2ccccc2c1)C(=O)N[C@@H](CCCNC(=N)N)C(=O)N[C@@H](Cc1c[nH]c2ccccc12)C(=O)NCCCOCCOCCOCCCNC(=O)COCC(=O)N[C@@H](Cc1cnc[nH]1)C(=O)N[C@H](Cc1ccc2ccccc2c1)C(=O)N[C@@H](CCCNC(=N)N)C(=O)N[C@@H](Cc1c[nH]c2ccccc12)C(N)=O | – | 10% | inactive | 0.0158 µM | 70% | Activity [8]: inactive

More lines, main results first:

Row | Ratio EC50 (Melanocortin receptor 4 [1]) | Activity (Melanocortin receptor 4 [2]) | Activity [4] | Kb (Melanocortin receptor 4 [6]) | Activity (Melanocortin receptor 4 [7]) | SMILES | also measured
7 | – | 15% | – | 0.00759 µM | 55% | CC(=O)N[C@@H](Cc1cnc[nH]1)C(=O)N[C@H](Cc1ccc2ccccc2c1)C(=O)N[C@@H](CCCNC(=N)N)C(=O)N[C@@H](Cc1c[nH]c2ccccc12)C(=O)NCCCOCCOCCOCCCNC(=O)COCC(N)=O | –
8 | 3000 | 45% | Active | – | – | CC(=O)N[C@@H](Cc1cnc[nH]1)C(=O)N[C@H](Cc1ccccc1)C(=O)N[C@@H](CCCNC(=N)N)C(=O)N[C@@H](Cc1c[nH]c2ccccc12)C(=O)NCCCOCCOCCOCCCNC(=O)COCC(=O)N[C@@H](Cc1cnc[nH]1)C(=O)N[C@H](Cc1ccc2ccccc2c1)C(=O)N[C@@H](CCCNC(=N)N)C(=O)N[C@@H](Cc1c[nH]c2ccccc12)C(N)=O | –
9 | – | 30% | inactive | – | 50% | CC(=O)N[C@@H](Cc1c[nH]cn1)C(=O)N[C@H](Cc1ccc2ccccc2c1)C(=O)N[C@@H](CCCN=C(N)N)C(=O)N[C@@H](Cc1c[nH]c2ccccc12)C(N)=O | Activity [8]: inactive
10 | – | – | Active | – | – | CC(=O)N[C@@H](Cc1cnc[nH]1)C(=O)N[C@H](Cc1ccccc1)C(=O)N[C@@H](CCCNC(=N)N)C(=O)N[C@@H](Cc1c[nH]c2ccccc12)C(N)=O | Activity [3]: Dose-dependent effect
11 | – | 20% | – | 0.0135 µM | 50% | N=C(N)NCCC[C@H](NC(=O)[C@@H](Cc1ccc2ccccc2c1)NC(=O)[C@H](Cc1cnc[nH]1)NC(=O)COCC(=O)NCCCOCCOCCOCCCN)C(=O)N[C@@H](Cc1c[nH]c2ccccc12)C(N)=O | –
12 | – | – | – | 0.0151 µM | – | CC(=O)N[C@@H](Cc1cnc[nH]1)C(=O)N[C@H](Cc1ccc2ccccc2c1)C(=O)N[C@@H](CCCNC(=N)N)C(=O)N[C@@H](Cc1c[nH]c2ccccc12)C(N)=O | –
